The values that follow come from ChEMBL document CHEMBL1130204, “3 alpha-Hydroxy-3 beta-(phenylethynyl)-5 beta-pregnan-20-ones: synthesis and pharmacological activity of neuroactive steroids with high affinity for GABAA receptors” (J Med Chem, 1997).

pEC50, pIC50: −log10 of the molar value.

One assay is filed under the species Rattus norvegicus. As to the kind of experiment: The maximum inhibitory potency was calculated by fitting [35S]TBPS inhibition data to a sigmoid function (rat brain cortical P2 membranes). In kind it is functional. In a few lines:
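Rat cortical P2 membranes washed in 200 mM NaCl/50 mM Na-K phosphate pH 7.4, incubated 90 min at room temperature with 2 nM [35S]TBPS, 5 µM GABA and test drug in DMSO (final 0.5%). Nonspecific binding defined with 2 µM unlabeled TBPS. Filtration, scintillation counting. Fits to one- or two-component, full or partial inhibition models chosen by F-test; IC50 and Imax as mean ± SEM of individual experiments.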

Another assay concerns Mus musculus. As to the kind of experiment: Percent of animals (n=8) not exhibiting PTZ-induced ( Pentylentetrazol protection) seizures 10 min following a 10 mg/kg ip dose of steroid. It is filed as functional. Particulars: route intraperitoneal. An outline of the steps:
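Male NSA mice (15-20 g), n = 8. […] Mice watched 30 min for clonic seizure (forelimb clonus ≥3 s). Read-out is the percent of mice protected.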

The target of assay [1] is GABA-A receptor; anion channel. As to the kind of experiment: In vitro inhibition of [35S]TBPS binding to gamma-aminobutyric-acid A receptor in rat brain cortical membranes in the presence of 5 uM GABA. In kind it is cell membranes, Membrane. In a few lines: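 Rat cortical P2 membranes, washed in 200 mM NaCl/50 mM Na-K phosphate pH 7.4, incubated 90 min at room temperature with 2 nM [35S]TBPS, 5 µM GABA and test drug in DMSO (final 0.5%). Nonspecific binding taken with 2 µM unlabeled TBPS. Filtration, then scintillation counting. Partial vs full and one- vs two-component models chosen by F-test.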

In assay [2] the target is T1, GABA-A receptor; alpha-1/beta-2/gamma-2 (Homo sapiens, UniProt P14867+P18507+P47870).
T1 sequence (P14867 whole entry): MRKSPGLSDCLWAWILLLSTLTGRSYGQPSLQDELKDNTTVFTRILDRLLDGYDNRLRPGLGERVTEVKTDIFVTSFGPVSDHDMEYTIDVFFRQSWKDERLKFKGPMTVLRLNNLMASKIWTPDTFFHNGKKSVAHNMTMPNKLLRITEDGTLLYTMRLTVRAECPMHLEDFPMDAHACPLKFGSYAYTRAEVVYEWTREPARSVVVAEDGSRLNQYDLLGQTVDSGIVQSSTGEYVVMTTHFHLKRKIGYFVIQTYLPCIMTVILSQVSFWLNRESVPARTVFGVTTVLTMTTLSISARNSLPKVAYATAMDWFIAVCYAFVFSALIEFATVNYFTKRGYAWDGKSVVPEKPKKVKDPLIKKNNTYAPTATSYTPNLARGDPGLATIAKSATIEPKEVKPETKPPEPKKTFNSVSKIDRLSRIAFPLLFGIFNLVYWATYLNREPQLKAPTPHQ
T1 sequence (P47870 whole entry): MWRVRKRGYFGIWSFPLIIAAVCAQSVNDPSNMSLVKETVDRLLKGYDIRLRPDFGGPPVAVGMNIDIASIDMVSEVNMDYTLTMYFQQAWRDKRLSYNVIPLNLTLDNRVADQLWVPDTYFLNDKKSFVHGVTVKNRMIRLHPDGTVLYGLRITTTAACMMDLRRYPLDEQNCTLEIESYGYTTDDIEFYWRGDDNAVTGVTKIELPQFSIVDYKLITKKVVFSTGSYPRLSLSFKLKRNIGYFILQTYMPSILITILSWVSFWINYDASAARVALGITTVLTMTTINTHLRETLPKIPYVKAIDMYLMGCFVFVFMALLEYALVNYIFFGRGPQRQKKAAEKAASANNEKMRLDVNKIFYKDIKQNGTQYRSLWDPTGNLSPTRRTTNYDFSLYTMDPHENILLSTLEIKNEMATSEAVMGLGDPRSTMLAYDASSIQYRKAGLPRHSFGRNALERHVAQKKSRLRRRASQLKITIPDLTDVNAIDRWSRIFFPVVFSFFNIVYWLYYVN
T1 sequence (P18507 whole entry): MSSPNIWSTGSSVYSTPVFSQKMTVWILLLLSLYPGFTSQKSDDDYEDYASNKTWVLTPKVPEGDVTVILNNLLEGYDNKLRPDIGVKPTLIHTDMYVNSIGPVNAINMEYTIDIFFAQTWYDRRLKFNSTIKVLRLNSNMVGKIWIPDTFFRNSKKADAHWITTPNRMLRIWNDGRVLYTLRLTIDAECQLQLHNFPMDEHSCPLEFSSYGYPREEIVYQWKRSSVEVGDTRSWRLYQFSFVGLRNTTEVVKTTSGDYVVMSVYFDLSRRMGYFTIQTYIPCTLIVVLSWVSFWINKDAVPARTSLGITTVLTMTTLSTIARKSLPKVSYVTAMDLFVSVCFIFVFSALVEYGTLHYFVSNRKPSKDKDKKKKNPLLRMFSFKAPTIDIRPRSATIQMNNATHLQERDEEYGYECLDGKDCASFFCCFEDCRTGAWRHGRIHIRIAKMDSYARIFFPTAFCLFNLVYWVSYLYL
Description: Steroid potentiation of 5% GABA responses in Xenopus oocytes expressing human alpha-1-beta-2-gamma-2L subunits of GABA-A receptor. It is filed as functional, cell-based, Oocyte. In a few lines:
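Xenopus oocytes injected with α1, β2, γ2L cRNAs (~1 ng each). Two-electrode voltage clamp at -70 mV in frog Ringer's, pH 7.4. GABA set to give about 5% of the maximal (1 mM GABA) current. Steroid stocks in DMSO diluted into Ringer's, DMSO 0.3%. Modulation is potentiation plus any direct steroid current, fitted to a four-parameter logistic. Mean ± SEM.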

For `CC(=O)[C@H]1CC[C@H]2[C@@H]3CC[C@@H]4C[C@@](O)(CCCc5ccccc5)CC[C@]4(C)[C@H]3CC[C@]12C`, the Imax in the assay listed under Rattus norvegicus is 91%. The molecule further displayed a PTZ protection in the assay on Mus musculus of 13%. The negative logarithm of the IC50 (pIC50) (usually the negative decadic logarithm of the IC50, by convention in mol/L) in assay [1] was 6.72.

Regarding `CC(=O)[C@H]1CC[C@H]2[C@@H]3CC[C@@H]4C[C@@](O)(C#Cc5ccc(C(=O)c6ccccc6)cc5)CC[C@]4(C)[C@H]3CC[C@]12C`, in the assay filed under Rattus norvegicus, the Imax was 96%. Further, the PTZ protection in the assay with Mus musculus turned out to be 38%. Further, the pIC50 in assay [1] was 7.26.

In the case of `CC(=O)[C@H]1CC[C@H]2[C@@H]3CC[C@@H]4C[C@@](O)(C#Cc5cccc(O)c5)CC[C@]4(C)[C@H]3CC[C@]12C`, in the assay filed under Rattus norvegicus, the Imax is 100%. The PTZ protection in the assay on Mus musculus was determined as 0%. For the same molecule, the negative-log IC50 (pIC50) in assay [1] is 6.38.

As to `CC(=O)[C@H]1CC[C@H]2[C@@H]3CC[C@@H]4C[C@@](O)(C#Cc5ccc(C(F)(F)F)cc5)CC[C@]4(C)[C@H]3CC[C@]12C`, the Imax in the assay filed under Rattus norvegicus was 88%. The molecule also displayed a PTZ protection in the assay on Mus musculus of 0%. The pIC50 in assay [1] was 7.25.

Consider `CC(=O)[C@H]1CC[C@H]2[C@@H]3CC[C@@H]4C[C@@](O)(C#Cc5ccccc5)CC[C@]4(C)[C@H]3CC[C@]12C`, for which the Imax in the assay listed under Rattus norvegicus is 100%. This molecule displayed a PTZ protection with Mus musculus of 25%. Besides, in assay [1], the negative logarithm of the IC50 (pIC50) is 7.00.

On to `CC(=O)[C@H]1CC[C@H]2[C@@H]3CC[C@@H]4C[C@@](O)(C#Cc5ccc(C)cc5)CC[C@]4(C)[C@H]3CC[C@]12C`, for which the Imax in the assay listed under Rattus norvegicus was 84%. This molecule also returned a PTZ protection in the assay with Mus musculus of 50%. The pIC50 in assay [1] was 7.08.

In the case of `CC(=O)[C@H]1CC[C@H]2[C@@H]3CC[C@@H]4C[C@@](O)(C#Cc5ccc([N+](=O)[O-])cc5)CC[C@]4(C)[C@H]3CC[C@]12C`, the Imax in the assay listed under Rattus norvegicus is 98%. Further, the PTZ protection with Mus musculus was determined as 13%. Also, in assay [1], the pIC50 was 7.38.

For `CCOC(=O)c1ccc(C#C[C@@]2(O)CC[C@@]3(C)[C@H](CC[C@@H]4[C@@H]3CC[C@]3(C)[C@@H](C(C)=O)CC[C@@H]43)C2)cc1`, the Imax in the assay filed under Rattus norvegicus was 97%. The molecule further had a PTZ protection in the assay with Mus musculus of 19%. Besides, the negative-log IC50 (pIC50) in assay [1] is 7.92.

As for `COc1ccccc1C#C[C@@]1(O)CC[C@@]2(C)[C@H](CC[C@@H]3[C@@H]2CC[C@]2(C)[C@@H](C(C)=O)CC[C@@H]32)C1`, in the assay listed under Rattus norvegicus, the Imax is 89%. This molecule also yielded a PTZ protection in the assay on Mus musculus of 0%. Further, the pIC50 in assay [1] was 6.77.

Turning to `CC(=O)[C@H]1CC[C@H]2[C@@H]3CC[C@@H]4C[C@@](O)(c5ccccc5)CC[C@]4(C)[C@H]3CC[C@]12C`, in the assay filed under Rattus norvegicus, the Imax was 89%. In addition, the PTZ protection in the assay with Mus musculus amounted to 25%. The pIC50 in assay [1] is 6.42.

`CC(=O)[C@H]1CC[C@H]2[C@@H]3CC[C@@H]4C[C@](C)(O)CC[C@]4(C)[C@H]3CC[C@]12C`: the negative logarithm of the IC50 (pIC50) in assay [1] was 7.43.

Regarding `CC(=O)[C@H]1CC[C@H]2[C@@H]3CC[C@@H]4C[C@@](O)(Cc5ccccc5)CC[C@]4(C)[C@H]3CC[C@]12C`, in the assay listed under Rattus norvegicus, the Imax is 101%. The PTZ protection in the assay with Mus musculus is on record as 38%. Further, the negative-log IC50 (pIC50) in assay [1] was 6.96.

`CC(=O)[C@H]1CC[C@H]2[C@@H]3CC[C@@H]4C[C@@](O)(C#Cc5ccc(-c6ccccc6)cc5)CC[C@]4(C)[C@H]3CC[C@]12C`: the Imax in the assay listed under Rattus norvegicus was 90%. The PTZ protection with Mus musculus amounted to 0%. In addition, in assay [1], the negative-log IC50 (pIC50) is 7.27.

As to `CCN(CC)C(=O)c1ccc(C#C[C@@]2(O)CC[C@@]3(C)[C@H](CC[C@@H]4[C@@H]3CC[C@]3(C)[C@@H](C(C)=O)CC[C@@H]43)C2)cc1`, the Imax in the assay filed under Rattus norvegicus was 91%. For the same molecule, in the assay on Mus musculus, the PTZ protection was 13%. Further, the negative-log IC50 (pIC50) in assay [1] is 7.03.

As to `COc1ccc(C#C[C@@]2(O)CC[C@@]3(C)[C@H](CC[C@@H]4[C@@H]3CC[C@]3(C)[C@@H](C(C)=O)CC[C@@H]43)C2)cc1OC`, in the assay filed under Rattus norvegicus, the Imax is 102%. Further, the PTZ protection with Mus musculus was found to be 13%. In addition, in assay [1], the negative-log IC50 (pIC50) was 6.54.

For the molecule `CCOC(=O)c1ccc(C#C[C@@]2(O)CC[C@H]3[C@H](CC[C@@H]4[C@@H]3CC[C@]3(C)[C@@H](C(C)=O)CC[C@@H]43)C2)cc1`, the Imax in the assay listed under Rattus norvegicus is 94%. Besides, in the assay on Mus musculus, the PTZ protection stood at 13%. For the same molecule, the pIC50 in assay [1] is 7.59.

As for `CC(=O)[C@H]1CC[C@H]2[C@@H]3CC[C@@H]4C[C@@](O)(C#Cc5ccc(Cl)cc5)CC[C@]4(C)[C@H]3CC[C@]12C`, the Imax in the assay listed under Rattus norvegicus is 88%. For the same molecule, in the assay on Mus musculus, the PTZ protection was determined as 0%. Further, the negative-log IC50 (pIC50) in assay [1] was 7.15.

In the case of `CC(=O)[C@H]1CC[C@H]2[C@@H]3CC[C@@H]4C[C@@](O)(C#Cc5ccc(C#N)cc5)CC[C@]4(C)[C@H]3CC[C@]12C`, in the assay listed under Rattus norvegicus, the Imax is 85%. Moreover, in the assay on Mus musculus, the PTZ protection worked out at 44%. The negative logarithm of the IC50 (pIC50) in assay [1] was 7.22.

`CC(=O)[C@H]1CC[C@H]2[C@@H]3CC[C@@H]4C[C@@](O)(C#Cc5ccc(O)cc5)CC[C@]4(C)[C@H]3CC[C@]12C`: the Imax in the assay filed under Rattus norvegicus is 100%. This molecule also yielded a PTZ protection in the assay with Mus musculus of 0%. In addition, the negative-log EC50 (pEC50) – broadly, the EC50 on a negative log10 scale, so that one unit is a factor of ten – in assay [2] is less than 6.00. Also, the pIC50 in assay [1] is 5.64.

On to `CC(=O)[C@H]1CC[C@H]2[C@@H]3CC[C@@H]4C[C@@](O)(C#Cc5ccc(C(N)=O)cc5)CC[C@]4(C)[C@H]3CC[C@]12C`, for which the Imax in the assay listed under Rattus norvegicus is 96%. In the assay with Mus musculus, this molecule registered a PTZ protection of 13%. For the same molecule, the pIC50 in assay [1] is 5.74.

Take `CC(=O)[C@H]1CC[C@H]2[C@@H]3CC[C@@H]4C[C@@](O)(C#Cc5ccc6c(c5)OCO6)CC[C@]4(C)[C@H]3CC[C@]12C`: in the assay listed under Rattus norvegicus, the Imax was 93%. In addition, in the assay on Mus musculus, the PTZ protection came out at 13%. The pIC50 in assay [1] is 7.17.

For `COc1ccc(C#C[C@@]2(O)CC[C@@]3(C)[C@H](CC[C@@H]4[C@@H]3CC[C@]3(C)[C@@H](C(C)=O)CC[C@@H]43)C2)cc1`, in the assay listed under Rattus norvegicus, the Imax was 84%. This molecule came in with a PTZ protection in the assay on Mus musculus of 25%. The negative-log IC50 (pIC50) in assay [1] is 7.38.

Consider `C#C[C@@]1(O)CC[C@@]2(C)[C@H](CC[C@@H]3[C@@H]2CC[C@]2(C)[C@@H](C(C)=O)CC[C@@H]32)C1`, for which the pIC50 in assay [1] is 7.41.

With `CC(=O)[C@H]1CC[C@H]2[C@@H]3CC[C@@H]4C[C@@](O)(CCc5ccccc5)CC[C@]4(C)[C@H]3CC[C@]12C`, the Imax in the assay listed under Rattus norvegicus was 102%. The molecule further displayed a PTZ protection in the assay with Mus musculus of 0%. For the same molecule, the pIC50 in assay [1] is 6.82.
